In PMC3148415 (Molecular pharmaceutics, 2011):

System: U87MG human glioma xenografts
Assay: Biodistribution in athymic nude mice bearing U87MG human glioma xenografts
Type: in vivo
Details: 4 h p.i., tail vein injection
In short: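 Female athymic nu/nu mice carried U87MG xenografts (5 × 10^6 cells s.c. in both upper shoulder flanks) and were used 4 weeks after inoculation. HPLC-purified 64Cu tracer in saline (~30 μCi/mL, 0.20 μm filtered) was given at ~3 μCi by tail vein. Five mice per time point (0.5, 1, 2, 4, 24 h p.i.) were killed by pentobarbital overdose. Heart blood and organs were weighed and γ-counted, giving %ID/g and %ID/organ.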

tumor uptake: 1.8 %ID/g
Compound: [Cl][64Cu][Cl] [^64CuCl2]
